Screens as filed in PubChem BioAssay.
NPY-Y1 PAM-ag: NPY-Y1 receptor potentiators or agonists, primary screen, cell-based; NPY-Y1 expressing cells, potentiator/agonist activation; activation, % at 3.6 µM; actives 0.37% (n = 220,000); AID 1304, 2008; in the data active means activation above about 33%, passing the limit was not always enough;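 further: cells stimulated with NPY at EC10 then isoproterenol at EC100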
NPY Y1 blocker: NPY-Y1 receptor antagonists, primary screen, cell-based | actives 1% (n = 200,000) | inhibition, % at 3.6 µM | HEK293-CNG Y1 cells, membrane potential fluorescence; NPY at EC95, then isoproterenol | Neuropeptide Y receptor type 1 (Homo sapiens), P25929;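 active means inhibition above the campaign mean inhibition of all tested compounds plus 3 SD, cut at about 20% in these data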
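Material: HEK293 Y1/CNG channel cell line; also added: NPY (25 nM), isoproterenol (1 µM), Ro 20-1724 (25 µM); doses: one concentration, 3.6 µM, in 0.4% DMSO; schedule: compound incubation 1 h at room temperature, readout 45 min post-stimulation; technique: membrane potential fluorescence; measure: fluorescence ratio normalized to % inhibition between controls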
NPY-Y2 PAM-ag: NPY-Y2 potentiators or agonists, primary screen, cell-based | activation, % at 3.6 µM | Neuropeptide Y receptor type 2 (Homo sapiens), P49146 | cells expressing NPY-Y2, potentiator/agonist read-out | actives 0.45% (n = 220,000) | AID 1359, 2008; in the data active means activation above about 27%;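 further: cells stimulated with NPY near EC25 plus isoproterenol at EC100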
Target sequence (P49146 whole entry, looked up): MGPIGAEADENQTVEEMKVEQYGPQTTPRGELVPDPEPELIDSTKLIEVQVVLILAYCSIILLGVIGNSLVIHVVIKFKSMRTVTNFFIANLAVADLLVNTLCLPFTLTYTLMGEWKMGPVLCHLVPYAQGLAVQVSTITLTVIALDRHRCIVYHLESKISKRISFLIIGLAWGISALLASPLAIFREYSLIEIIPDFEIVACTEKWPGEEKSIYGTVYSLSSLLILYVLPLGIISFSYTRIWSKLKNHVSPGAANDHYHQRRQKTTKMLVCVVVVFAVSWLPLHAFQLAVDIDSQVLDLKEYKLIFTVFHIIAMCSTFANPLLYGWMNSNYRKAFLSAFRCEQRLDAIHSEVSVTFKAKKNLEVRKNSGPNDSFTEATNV
NPY Y2 blocker: NPY-Y2 receptor antagonists, primary screen, cell-based | Neuropeptide Y receptor type 2 (Homo sapiens), P49146 | NPY-Y2 expressing cells, antagonist mode | inhibition, % at 2.7 µM | actives 0.99% (n = 140,000) | AID 793, 2007; in the data active means inhibition above about 17%
Furin inh: human furin inhibitors, primary screen, biochemical, fluorescence intensity; P09958; purified furin, fluorogenic substrate cleavage; inhibition, % at 20 µM or 30 µM; actives 0.061% (n = 220,000); in the data active means inhibition above about 25%
KCC2 mod: KCC2 cotransporter modulators, thallium flux, primary screen, cell-based, HEK293 KCC2, FluoZin-2 fluorescence, MLSMR. KCC2 cells, thallium flux FluoZin-2 fluorescence. B-score of Tl+ flux slope (higher = more flux/activation; lower = inhibition) at 10 µM. actives 2.2% (n = 190,000);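 active means thallium flux slope and its plate-corrected score both differing from the plate sample mean at a set confidence after two filtering rounds, in either direction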;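 further: slope of fluorescence scaled to starting intensity during 10 to 20 s after thallium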
NPY-Y1 antag ct: NPY-Y1 receptor antagonists, selectivity check, counter-screen for NPY-Y2 antagonist project, cell-based; cell-based NPY-Y1 antagonism counterscreen; shares compounds with NPY Y2 blocker; actives 19% (n = 710); inhibition, % at 3.6 µM; in the data active means inhibition above about 20%;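 further: cells challenged with NPY then isoproterenol with cAMP sensed through a CNG channel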
NPY-Y2 ant conf: NPY-Y2 receptor antagonists, retest of hits, confirmation, HEK293-CNG cells, membrane potential fluorescence, triplicate. shares compounds with NPY Y2 blocker. HEK293 NPY-Y2 CNG channel. inhibition, % at 2.8 µM. actives 32% (n = 710). AID 1257, 2008;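 active means mean inhibition of triplicate wells above the hit cutoff set in the primary screen, cut at about 17% in these data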
A number is an active result; n = inactive; x = not tested or not shown. Only some compounds are listed: those with a hit (about 3.7% of all), similar ones and a draw of the others.

SMILES	NPY-Y1 PAM-ag	NPY Y1 blocker	NPY-Y2 PAM-ag	NPY Y2 blocker	Furin inh	KCC2 mod	NPY-Y1 antag ct	NPY-Y2 ant conf
Cc1cccc(N2CCN(C(=O)C(Cc3ccccc3)n3cccc3)CC2)c1C (configuration not stated)	n	n	n	26	n	n	n	n
c1ccc2[nH]c(CSc3nnc(-c4ccncc4)o3)nc2c1	n	n	n	n	n	n	x	x
CC1=CC(C)(C)N(S(=O)(=O)c2ccc(C)cc2)c2ccccc21	n	n	n	20	n	n	31	26
O=C(c1ccco1)N1CCN(c2ccc(F)cc2)CC1	n	n	n	x	n	n	x	x
COc1ccc2c(C)cc(SC3CCOC3=O)nc2c1 (configuration not stated)	n	n	n	x	n	n	x	x
O=C(O)c1cccc(NC(=S)NC(NC(=O)c2cccc([N+](=O)[O-])c2)C(Cl)(Cl)Cl)c1 (configuration not stated)	n	x	n	x	n	n	x	x
CCCOc1ccc(N2C(=O)CC(N(CCc3ccccc3)C(=O)c3ccccc3)C2=O)cc1 (configuration not stated)	n	n	n	x	n	n	x	x
Cc1ccc(NC(=S)N(C)Cc2cn(C)c3ccccc23)cc1	n	n	n	n	n	n	x	x
CC1CCc2sc(NC(=O)C3CC(Cl)=CCC3C(=O)O)c(C#N)c2C1 (configuration not stated)	n	n	n	x	n	x	x	x
COc1ccc(-n2c(SCC(=O)Nc3ccccc3)nnc2-c2ccoc2C)cc1	n	n	n	n	n	n	x	x
COc1cccc(-c2cc3c(=O)n(-c4ccccc4)c(=S)[nH]c3s2)c1	n	n	n	n	n	x	x	x
COc1ccc2sc(N3C(=O)CC(Cc4cccc(C)c4)C3=O)nc2c1 (configuration not stated)	n	n	n	27	n	x	n	n
O=C(NCCc1ccccc1)C1CCC(CNS(=O)(=O)c2cccs2)CC1 (configuration not stated)	n	n	n	x	n	n	x	x
COc1ccc(N2CCN(Cc3nc4c(c(=O)n(C)c(=O)n4C)n3Cc3cccc(C)c3)CC2)cc1	n	n	n	24	n	n	n	n
C/C(=N\NC(=S)NCCc1ccccc1)c1ccc(C)cc1	n	n	n	17	n	2.9	n	n
CC[n+]1c(/C=C(\C)Nc2ccccc2)sc2ccccc21	n	n	n	23	n	n	n	n
COc1ccccc1/C=C\C=N\n1c(-c2ccc(Cl)cc2)n[nH]c1=S	n	n	n	n	n	n	x	x
CC(C)Cn1c(N)c(C(=O)NCC2CCCO2)c2nc3ccccc3nc21 (configuration not stated)	n	n	n	20	n	n	n	n
COc1ccc(C2Nc3ccccc3C(=O)N2Cc2ccco2)cc1COc1ccc(F)cc1 (configuration not stated)	n	n	n	22	n	n	n	n
S=C(NCCc1ccccc1)N/N=C/c1ccccc1Cl	n	n	n	43	n	n	n	18
O=C(CSc1ncn(-c2ccccc2)n1)Nc1ccc2c(c1)OCCO2	n	n	n	18	n	n	27	24
Cc1ccc(-n2ncc(C(=O)Nc3cc(Cl)ccc3Cl)c2C2CCNCC2)cc1	n	n	n	x	n	n	x	x
Cc1ccc(N(C(=O)c2ccccn2)C2(C(=O)NC3CCCC3)CCCCC2)cc1	n	n	n	n	n	n	x	x
COc1cc(C(C(=O)NC2CCCCC2)N(Cc2ccco2)C(=O)c2cnccn2)cc(OC)c1OC (configuration not stated)	n	n	n	x	n	n	x	x
Cc1cccc(N2CCN(C(=O)CCCOc3ccccc3)CC2)c1C	n	n	n	19	n	x	n	n
SMILES	NPY-Y1 PAM-ag	NPY Y1 blocker	NPY-Y2 PAM-ag	NPY Y2 blocker	Furin inh	KCC2 mod	NPY-Y1 antag ct	NPY-Y2 ant conf
O=C(c1ccco1)N(CCC(c1ccccc1)c1ccco1)Cc1ccccc1 (configuration not stated)	n	n	n	18	n	n	n	n
CN(C(=O)CSc1cc(C(=O)c2nccn2C)c2ccccc2n1)c1ccccc1	n	x	n	x	n	n	x	x
CCc1cccc(CC)c1NC(=O)COC(=O)c1ccccc1-c1nc2ccccc2s1	n	n	n	20	n	n	n	21
CC1=CC(C)(C)N(S(=O)(=O)c2ccc(F)cc2)c2ccc(C)cc21	n	n	n	19	n	n	n	n
COc1ccc(C(=O)Nc2cccc(OC(=O)c3ccc(C)c(C)c3)c2)cc1	n	n	n	17	n	n	23	23
COC(=O)c1c(NC(=O)Cc2ccccc2)sc(C)c1C	n	n	n	n	n	n	x	x
CCOC(=O)c1c(Nc2ccccc2OCCOC)n[nH]c1C	n	x	n	x	n	n	x	x
NS(=O)(=O)c1cccc(NC(=O)Cc2ccc(Cl)c(Cl)c2)c1	n	n	n	x	n	n	x	x
COc1ccc(/C=C2\CCc3ccccc3C2=O)cc1Cn1nc(C)cc1C	n	n	n	18	n	n	n	n
CCOC(=O)CCCC(=O)N1CCOCCOCCOCC1	n	x	n	x	n	n	x	x
CCOC(=O)C1CCCCN1Cc1ccc(OC)c(OC)c1 (configuration not stated)	n	x	n	x	n	n	x	x
O=C1CCC(CCC(=O)N2CCCC(C(=O)c3cccc(C(F)(F)F)c3)C2)=NN1 (configuration not stated)	n	n	n	x	n	n	x	x
CCN(CC)S(=O)(=O)c1cccc(-c2n[nH]c(=S)n2/N=C/c2ccc(Br)cc2)c1	n	n	n	19	n	n	n	n
COc1ccc(C2Nc3ccccc3C(=O)N2c2ccc(C)cc2)cc1Cn1nnc2ccccc21 (configuration not stated)	n	n	n	n	n	x	x	x
COC(=O)C1=C(C(=O)OC)[C@@H]2N(Cc3ccccc3)c3ccccc3[C@@]23C[C@@H](C(=O)OC)N(C(=O)COCc2ccccc2)C3=N1	x	x	x	x	n	n	x	x
CCCCNC(=O)c1onc(CSc2cc(C)ccc2C)c1C(=O)O	n	n	n	21	n	n	31	25
CCCC(=O)Nc1ccc(C=C(C(C)=O)C(C)=O)cc1	n	x	n	x	n	n	x	x
CN(CC(CC(=O)Nc1nncs1)c1ccccc1)S(=O)(=O)c1ccc(Br)cc1 (configuration not stated)	n	n	n	18	n	n	n	n
